These results are taken from ChEMBL document CHEMBL1154000, “Modified low molecular weight cyclic peptides as mimetics of BDNF with improved potency, proteolytic stability and transmembrane passage in vitro” (Bioorg Med Chem, 2009).

Series [1] in a line: Increase in neuronal survival in embryonic chick dorsal root ganglion sensory neurons at 10 uM to 0.1 nM after 48 hrs relative to BDNF.
The nature of series [2]: Stability in mouse plasma assessed as half life at 0.2 mg. Type of series: ADME, cell-free. An outline of the steps:
(§1)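 Peptide (0.2 mg) incubated at 37 °C in single-mouse plasma diluted 50% in PBS, sampled over 24 h. Each aliquot put on ice, treated with lysine (1000 equiv) to displace protein binding, then MeCN to precipitate proteins, centrifuged at 4 °C and diluted for HPLC. Peak areas taken as ratio to 4-isopropylbenzyl alcohol internal standard, as % of t = 0; three experiments.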

Series [3] in a line: Apparent permeability across apical to basolateral side in human Caco-2 cells at 200 uM after 150 mins. Type of series: ADME, cell-based. An outline of the steps: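 Caco-2 cells (passage 82–96) grown 24–25 days on polycarbonate Transwell supports (0.45 µm pore, 1.13 cm²). Basolateral samples taken every 30 min for 150 min with buffer replacement. Samples acetylated, lyophilised, redissolved in 2% TFA and centrifuged; bis-acetylated peptide quantified by LCMS. Papp given as mean ± SEM from 3–4 monolayers.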
On the technique in general: Caco-2 monolayers are a common model of the intestinal barrier.

Series [4] in a line: Increase in neuronal survival in embryonic chick dorsal root ganglion sensory neurons at 10 uM to 0.1 nM after 48 hrs relative to BDNF. Type of series: functional, Gallus gallus, DRG neuron. Conditions: in the assay text read “at 100 uM” for “at 10 uM to 0.1 nM”. An outline of the steps:
(§2)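 Primary embryonic chick DRG sensory neuron cultures. Peptides tested in log10 increments, with surviving neurons counted after 48 h. Triplicate well counts averaged and normalised between BDNF positive (100%) and negative (0%) controls. Data given as mean ± SEM, n = 3–4. pEC20BDNF is the negative log10 of the concentration giving 20% of the BDNF survival response.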

Series [5] in a line: Increase in neuronal survival in embryonic chick dorsal root ganglion sensory neurons assessed as normalized neuronal survival response equivalent to 20% for BDNF after 48 hrs. Type of series: functional, Gallus gallus, DRG neuron. An outline of the steps: as §2
Series [6] concerns Plasma. Description: (§3) Stability in mouse plasma assessed as degradation. Type of series: ADME, cell-free. The gist of the method:
as §1

Series [7] is described as follows: Increase in neuronal survival in embryonic chick dorsal root ganglion sensory neurons at 10 uM to 10 nM after 48 hrs relative to BDNF. Type of series: functional, Gallus gallus, DRG neuron. The gist of the method: as §2
Series [8] in a line: Increase in neuronal survival in embryonic chick dorsal root ganglion sensory neurons at 0.1 uM after 48 hrs relative to BDNF. Type of series: functional, Gallus gallus, DRG neuron. Conditions: in the assay text read “0.01 uM” for “0.1 uM”. The gist of the method: as §2
Series [9] in a line: as §3. The conditions noted are these: read-out: Activity. Type of series: ADME, cell-free. The gist of the method:
as §1

What is called half-life is the time needed for the level to fall by half in the phase considered. What is called Papp A→B is how fast a substance crosses the layer from the apical side. Consider `C[C@@H]1NC(=O)[C@H]2CCCN2C(=O)[C@H](CCCNC(=N)N)NC(=O)[C@H](CCCCN)NC(=O)[C@H](CCCCN)NC1=O`, for which the Activity in series [1] is 37.3%; in series [4] it was 67.7%; in series [5], 7.3; in series [6], “Stable”. The half-life in [2] was over 24 h. In addition, the apical-to-basolateral permeability (Papp A→B) at 2.5 h, 200 µM in series [3] is 0.642 ×10⁻⁶ cm/s.
Turning to `CCCCC(=O)NCCCC[C@@H]1NC(=O)[C@H]2CCCN2C(=O)[C@H](CCCNC(=N)N)NC(=O)[C@H](CCCCN)NC(=O)[C@H](CCCCN)NC1=O`, the apparent permeability from apical to basolateral (Papp A→B) at 2.5 h, 200 µM in series [3] amounted to 0.929 ×10⁻⁶ cm/s. Further, the Activity is 39.4% in series [7] and 7.7 in series [5].
With `CCCCCCCCCCCCCCCC(=O)NCCCC[C@@H]1NC(=O)[C@H]2CCCN2C(=O)[C@H](CCCNC(=N)N)NC(=O)[C@H](CCCCN)NC(=O)[C@H](CCCCN)NC1=O`, the Activity in [8] is recorded as 28.4%; in series [7], 49.4%; in series [5], 9.1.
As to `CCCCCCCC(=O)NCCCC[C@@H]1NC(=O)[C@H]2CCCN2C(=O)[C@H](CCCNC(=N)N)NC(=O)[C@H](CCCCN)NC(=O)[C@H](CCCCN)NC1=O`, the half-life in series [2] is over 24 h. Also, in series [3], the apparent permeability from apical to basolateral (Papp A→B) at 2.5 h, 200 µM came out at 0.922 ×10⁻⁶ cm/s. Also, the values for the Activity in series [7] and in [5] were 38.7% and 7.5, respectively. For the same compound, in series [9], the metabolised amounted to 20%.
Turning to `CCCC[C@@H]1NC(=O)[C@H]2CCCN2C(=O)[C@H](CCCNC(=N)N)NC(=O)[C@H](CCCCN)NC(=O)[C@H](CCCCN)NC1=O`, the Papp A→B at 2.5 h, 200 µM in [3] was determined as 0.288 ×10⁻⁶ cm/s. The Activity is reported as 36.2% in series [7] and 6.2 in series [5].
As for `N=C(N)NCCC[C@@H]1NC(=O)[C@H](CCCCN)NC(=O)[C@H](CCCCN)NC(=O)[C@H](CCCCN)NC(=O)[C@H]2CCCN2C1=O`, the Activity in [7] was 60.9%; in [5], 7.5.
On the same counts, the results for `N=C(N)NCCC[C@@H]1NC(=O)[C@H](CCCCN)NC(=O)[C@H](CCCCN)NC(=O)[C@H](Cc2ccccc2)NC(=O)[C@H]2CCCN2C1=O` are 21.8% and 5.3.
